Assay results as given in ChEMBL document CHEMBL4325883, “Non-chelating p-phenylidene-linked bis-imidazoline analogs of known influenza virus endonuclease inhibitors: Synthesis and anti-influenza activity” (Eur J Med Chem, 2019).

Columns and labels:
[1] = Selectivity index, ratio of CC50 for MDCK cells to IC50 for Influenza A virus (A/Puerto Rico/8/34(H1N1)) […] infected in MDCK cells; assay type: toxicity, cell-based; conditions: dog, read-out: Ratio CC50/IC50
How it was run: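 SI computed as CC50/IC50. CC50 from the MTT assay on MDCK cells (24 h). IC50 is the concentration halving A/PR/8/34 (H1N1) titer in MDCK cells, measured by hemagglutination.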

[2] = Cytotoxicity against MDCK cells after 24 hrs by MTT assay; assay type: cell-based, Canis lupus familiaris; conditions: dog
How it was run: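 MDCK cells grown 24 h at 36 °C, 5% CO2 to confluence. Threefold dilutions in MEM added for 24 h. Cells washed twice with saline, then MTT in MEM for 1 h at 36 °C. Formazan dissolved in DMSO, OD read at 540 nm. CC50 (50% cell death) from four-parameter logistic fit.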

| Compound | selectivity ratio [1] | CC50 at 24 h [2] [µM] |
| --- | --- | --- |
| COc1ccc(N2CCN=C2c2ccc(C3=NCCN3c3ccc(OC)cc3)cc2)cc1 | 23 | 361 |
| FC(F)(F)c1ccc(N2CCN=C2c2ccc(C3=NCCN3c3ccc(C(F)(F)F)cn3)cc2)nc1 | 4 | 455 |
| c1ccc(N2CCN=C2c2ccc(C3=NCCN3)cc2)cc1 | > 34 | > 1030 |
| CC(N)C12CC3CC(CC(C3)C1)C2 (stereo not drawn) [RIMANTADINE] | 6 | 62 |
| Fc1ccc(N2CCN=C2c2ccc(C3=NCCN3)cc2)cc1 | > 15 | > 971 |
| Fc1ccc(N2CCN=C2c2ccc(C3=NCCN3c3ccc(F)cc3)cc2)cc1 | 12 | 144 |
| Clc1ccc(N2CCN=C2c2ccc(C3=NCCN3c3ccc(Cl)cc3)cc2)cc1 | 2 | 9 |
| c1ccc(N2CCN=C2c2ccc(C3=NCCN3c3ccccn3)cc2)nc1 | 4 | 127 |
| COc1ccc(N2CCN=C2c2ccc(C3=NCCN3)cc2)cc1 | 5 | 224 |
| c1cnc(N2CCN=C2c2ccc(C3=NCCN3c3cnccn3)cc2)cn1 | – | > 809 |
| c1ccc(N2CCN=C2c2ccc(C3=NCCN3c3ccccc3)cc2)cc1 | > 11 | > 817 |
| c1cncc(N2CCN=C2c2ccc(C3=NCCN3c3cccnc3)cc2)c1 | > 12 | > 813 |
